V1aR counter = activates human V1a receptor in oxytocin agonist counter-screen | hit rate 0.25% among 320,000 | CHO-V1R cells, Fluo-8 calcium fluorescence, agonist mode; 0% DMSO, 100% 3 nM vasopressin | activation, % at 3 µM;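 active = activation above the mean activation of all tested compounds plus 3 SD, per screening run, cut at about 20% in these data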;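 also: signal is peak over basal fluorescence ratio across a 100 second FLIPR read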
OXTR potentiate = potentiators of human oxytocin receptor. P30559. CHO-OTR cells, Fluo-8 calcium fluorescence, potentiator mode; 0% = oxytocin EC15, 100% = EC100. activation, % at 3 µM. hit rate 0.061% among 320,000;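 active = activation above that plate's cutoff, the mean activation of tested compounds plus 3 SD, cut at about 6.6% in these data, passing the limit was not always enough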
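Material: CHO-OTR cells, human receptor; compound dosing: single dose, 3.0 µM nominal final compound concentration; schedule: 6 min compound pre-incubation at room temperature, 100 s kinetic read; measured by: kinetic Fluo-8 calcium fluorescence; read-out basis: % activation vs EC15 and EC100 oxytocin; controls: EC15 oxytocin alone as 0%, 75 nM oxytocin as 100%; replicates: singlicate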
TRPML3 agonist = activates the human TRPML3 channel; HEK293 TRPML3-YFP, Fluo-8 calcium fluorescence; 100% = the carbachol control signal; activation, % at 3 µM; hit rate 0.29% among 220,000;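 active = activation above its plate's cutoff, the mean activation of the plate's test wells plus 3 SD, cut at about 12% in these data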
Target sequence (Q8TDD5 whole entry, looked up): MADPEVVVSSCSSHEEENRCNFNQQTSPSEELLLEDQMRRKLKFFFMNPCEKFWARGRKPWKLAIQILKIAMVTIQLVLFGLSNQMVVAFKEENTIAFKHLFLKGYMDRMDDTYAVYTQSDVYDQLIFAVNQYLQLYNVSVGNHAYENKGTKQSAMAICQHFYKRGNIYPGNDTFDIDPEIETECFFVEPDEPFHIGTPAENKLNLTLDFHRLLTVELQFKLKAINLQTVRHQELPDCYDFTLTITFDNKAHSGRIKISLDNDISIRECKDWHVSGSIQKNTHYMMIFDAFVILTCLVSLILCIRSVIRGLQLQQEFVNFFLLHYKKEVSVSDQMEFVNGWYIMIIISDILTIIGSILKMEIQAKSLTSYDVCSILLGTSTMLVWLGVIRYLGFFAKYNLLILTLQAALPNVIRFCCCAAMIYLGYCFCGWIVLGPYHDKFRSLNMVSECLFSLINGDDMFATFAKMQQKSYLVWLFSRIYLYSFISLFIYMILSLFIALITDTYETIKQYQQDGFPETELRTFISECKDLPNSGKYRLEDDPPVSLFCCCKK
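Test system: HEK293 cells stably carrying human TRPML3-YFP; Doses: single dose, 3 µM final nominal compound, 0.3% DMSO final; Schedule: dye loading 1 h 37 °C then 30 min ambient, 125 s read; Technique: Fluo-8 calcium fluorescence; Benchmarks: high control carbachol 87 µM, low control DMSO.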
zfTRPN1 agonist = agonists of zebrafish TRPN1 channel; activation, % at 3 µM; hit rate 0.18% among 220,000; HEK293 zebrafish TRPN1-YFP, Fluo-8 calcium fluorescence; 100% = response to 87 µM carbachol;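 active = activation above its plate's cutoff, the mean activation of test wells on that plate plus 3 SD, cut at about 19% in these data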
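Material: zebrafish TRPN1-YFP in HEK293 cells; Doses: single test compound dose, 3 µM nominal, 0.3% DMSO; Timing: dye loading 1 h at 37 °C, then 30 min room temperature; Technique: intracellular calcium fluorescence with Fluo-8; Benchmarks: high carbachol 87 µM, low DMSO alone.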
OXTR ag = agonists of human oxytocin receptor | P30559 | CHO-OTR cells, Fluo-8 calcium fluorescence; normalized: DMSO 0%, oxytocin 100% | activation, % at 3 µM | hit rate 0.32% among 320,000;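 active = activation above the mean of all tested compounds plus 3 SD, cutoff set per screening run, cut at about 20% in these data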;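 also: peak over basal fluorescence ratio from a 100 s FLIPR kinetic read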
A number is an active result; i = inactive; nt = no result shown; + = active, no number. Rows were chosen to be rich in hits. Some 0.55% of all compounds tested hit in one or more screens of this group.

SMILES	V1aR counter	OXTR potentiate	TRPML3 agonist	zfTRPN1 agonist	OXTR ag
CN(CCOc1ccccc1)CC(=O)Nc1ccc(S(=O)(=O)N2CCCC2)cc1	i	i	i	i	i
C=CCON/C(CCC)=C1\C(=O)C(C(=O)OC)C(C)(C)CC1=NC (stereo not drawn)	i	i	i	i	i
O=C1/C(=C/c2ccc(N3CCCC3)cc2)NC(=S)N1C1CC1	84	i	i	i	115
O=[N+]([O-])c1ccc(C2=NN(c3ccccc3)C(c3ccco3)C2)cc1 (stereo not drawn)	nt	nt	12	24	nt
Nc1c(C(=O)c2ccc(Cl)cc2)sc2nsc(SCCN3CCOCC3)c12	i	i	i	23	i
CC(SCc1ccccc1)C(=O)Nc1ccc(F)cc1 (stereo not drawn)	i	i	i	i	i
COCCCn1c(=NC(=O)c2ccccc2)c(C#N)cc2c(=O)n3cccc(C)c3nc21	i	i	25	37	i
COC(=O)c1ccccc1-c1c2ccc(=N)cc-2oc2cc(N)ccc12	+	i	nt	nt	+
COCc1nnc(SCC(=O)Nc2cccc(Cl)c2C)n1-c1ccccc1	i	i	i	i	i
O=[N+]([O-])c1ccc(/C=C/C2=NN(c3ccccc3)C(c3ccco3)C2)cc1 (stereo not drawn)	27	i	i	i	34
CCOc1ccc(NS(=O)(=O)c2ccc(C(=O)N3CCCC(C)C3)cc2)cc1 (stereo not drawn)	39	i	nt	nt	47
COc1cc(-c2noc(C)c2-c2ccc(N(C)C)nc2)cc(OC)c1OC	33.9	i	nt	nt	35.7
Cc1ccc(C2=NN(S(=O)(=O)c3ccccc3)C(c3ccco3)C2)cc1 (stereo not drawn)	i	i	nt	nt	i
Oc1ccc(C23CCCC2C2(CCCC2)c2ccc(O)cc2O3)c(O)c1 (stereo not drawn)	28	i	nt	nt	39
CCOC(=O)c1c(CSC(=N)N)n(-c2ccc(C)cc2)c2cc(Br)c(OC(C)=O)cc12	22	i	i	i	32
COc1ccc(Cl)cc1NC(=O)CN1C(=O)NC(Cc2c[nH]c3ccccc23)C1=O (stereo not drawn)	i	i	nt	nt	i
Cc1occc1-c1nnc(SCC(=O)c2c(N)n(C3CC3)c(=O)[nH]c2=O)n1C	i	i	nt	nt	i
COc1ccc(C(C)=O)cc1CSc1ccc(S(=O)(=O)N2CCOCC2)cn1	i	i	nt	nt	i
COCCCN1CCN(C2Cc3ccccc3Sc3ccc(Cl)cc32)CC1 (stereo not drawn)	i	i	i	i	i
O=C(NCc1ccc(F)cc1)c1cccc2c1C(=O)c1ccc(N3CCC(Cc4ccccc4)CC3)cc1S2(=O)=O	27	i	nt	nt	20
CCSc1nc(-c2cccnc2)ccc1C#N	i	i	i	i	i
Cc1cccc(CSC(Nc2ccc(F)cc2)=C(C#N)C#N)c1	i	i	19	26	i
CC(=O)Nc1sc2c(c1-c1nc3ccccc3s1)CCN(C(C)C)C2	i	i	i	24	i
CCN(CC)c1ccc(/C=C2\C(=O)c3ccc(C(=O)O)cc3C2=O)cc1	66	i	23	69	161
CCOc1ccc(-c2c(C(=O)N/N=C/c3ccc(OC)cc3)nnn2-c2nonc2N)cc1	27.0	i	i	i	37.2
SMILES	V1aR counter	OXTR potentiate	TRPML3 agonist	zfTRPN1 agonist	OXTR ag
CC1(c2ccc(OC(F)F)cc2)NC(=O)N(CC(=O)Nc2ccccc2)C1=O (stereo not drawn)	32.2	i	nt	nt	46.5
O=C(c1ccc([N+](=O)[O-])cc1)N(Cc1ccc(Br)cc1)N1C(=O)CCCC1=O	i	i	95	47	i
COc1nccnc1NS(=O)(=O)c1ccc(N=Cc2c(C)[nH]n(-c3ccc(Cl)cc3)c2=O)cc1	i	i	i	i	i
CCC(C)Oc1nc(C)cc(C)c1S(=O)(=O)c1ccccc1C (stereo not drawn)	i	i	42	i	i
O=[N+]([O-])c1cc(Cl)cc(/C=N/NC(=S)Nc2ccc(S(=O)(=O)N3CCOCC3)cc2)c1O	i	i	i	i	i
Cc1nc(NC(=O)c2ccccc2O)sc1C	i	i	nt	nt	i
CCCCN1C(=O)N(C)C2NC(=S)NC21 (stereo not drawn)	i	i	i	i	i
CN(C)c1ccc(/C=C2\Oc3ccc(C#Cc4cccc(N)c4)cc3C2=O)cc1	41	i	nt	nt	41
Cc1nnsc1SCCNC(=O)Nc1ccc(Cl)cc1	i	i	i	i	i
CC1(c2ccc(OC(F)F)cc2)NC(=O)N(CC(=O)Nc2ccc3c(c2)OCO3)C1=O (stereo not drawn)	45.4	i	26.4	30.2	39.2
O=c1c(O)c(-c2cccs2)oc2ccc(Cl)cc12	92	i	52	49	63
CCOC(=O)c1nn(-c2ccccc2)c2nnc(Cc3ccc(C)cc3)c(=O)n12	i	12	i	i	i
O=C(NCc1ccccc1C(F)(F)F)c1cccc2c1C(=O)c1ccc(N3CCCCC3)cc1S2(=O)=O	25	i	nt	nt	24
COc1cc(-c2noc(C)c2-c2ccc3[nH]ccc3c2)cc(OC)c1OC	i	i	nt	nt	i
CCN(CC)c1ccc2c(c1)OC(N)=C(C#N)C2c1cccnc1 (stereo not drawn)	33	i	i	i	52
COc1cc(OC)c(-c2c3cc(O)c(=O)cc-3oc3cc(O)c(O)cc23)cc1OC	389	i	206	291	390
CCCC(=O)c1ccc(N2CCN(C(=O)c3ccccc3)CC2)c(F)c1	i	i	i	i	i
CCN1CCN(S(=O)(=O)c2ccc(C)c([N+](=O)[O-])c2)CC1	i	i	i	i	i
Cc1cccc(C(=O)OCC(=O)NC2CC2)c1O	i	i	nt	nt	i
CN1C(=O)/C(=C/c2ccc(OCc3ccccc3F)cc2)N(C)C1=S	i	i	nt	nt	i
O=c1c(O)c(-c2cccs2)oc2ccccc12	59	i	16	26	35
CN(C)c1ccc(/C=C(/C#N)C(=O)NCc2ccccc2)o1	23	i	20	20	20
O=C(COc1ccc(Cl)cc1)Nc1ncc([N+](=O)[O-])s1	nt	nt	20	30	nt
CCNC(=O)N(C)C[C@H]1N[C@@](CC)(C(=O)OC)[C@H]2C(=O)N(C)C(=O)[C@@H]12	i	i	nt	nt	i
Cc1c2cc(O)c(=O)cc-2oc2cc(O)c(O)cc12	i	i	i	i	68
SMILES	V1aR counter	OXTR potentiate	TRPML3 agonist	zfTRPN1 agonist	OXTR ag
CCCCNc1ccc2c3c(cccc13)C(=O)N(CCCC)C2=O	nt	nt	154.0	282.8	nt
O=c1oc2c3c4c(cc2c(C(F)(F)F)c1CCN1CCOCC1)CCCN4CCC3	33.0	i	i	19.9	33.9
O=C(Nc1ccc(C(=O)NCCCN2CCCCC2)cc1)C1=CSCCO1	i	i	nt	nt	i
CC[n+]1c(/C=C(\C)OC)sc2ccccc21	nt	nt	i	i	nt
COc1ccc(CCNC(=O)c2ccc3nc(N4CCCCC4)sc3c2)cc1OC	i	i	nt	nt	i
O=C(OCCN1C(=O)c2cccc3c(N4CCOCC4)ccc(c23)C1=O)c1ccc(Cl)cc1Cl	i	i	i	i	i
Cc1ccc(NS(=O)(=O)c2ccc(C(=O)N3CCC3)cc2)cc1	i	i	nt	nt	i

Assay outcomes (PubChem)
